The IC50 is the point on the concentration scale where inhibition reaches its midpoint. A higher IC50 goes with lower potency. For orientation: GI50 means the concentration giving 50% growth inhibition.

The test system of assay [1] is CDK2/cyclin A3 (Marthasterias glacialis). Description: Inhibition of starfish CDK2/cyclin A3 by ELISA. On the technique in general: ELISA stands for enzyme-linked immunosorbent assay.
Assay [2] in a line: Cytotoxicity against mouse EAC cells after 48 hrs. The following applies: Ehrlich. Format: functional. Summed up: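 EAC cells were harvested by needle aspiration of ascitic fluid from pre-inoculated female Swiss albino mice and maintained by weekly intraperitoneal transplantation. They were suspended in saline at 2.5 × 10^6 per mL and exposed for 48 h to serial dilutions from 10^-9 to 10^-4 M in DMSO/saline. The read-out was GI50.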

Molecules are shown by their SMILES.

In turn, `Nc1nc(OC[C@H]2CCC(=O)N2)c2nc[nH]c2n1` showed an IC50 in assay [1] of 35 µM. Growth in assay [2] was halved (GI50) at 18 µM.
The compound `COc1cc(/C=N/c2c(C#N)nc(=O)[nH]c2NS(=O)(=O)c2ccc(C)cc2)cc(OC)c1` gave an IC50 in assay [1] of 35 µM. In assay [2], this compound yielded a GI50 of 19 µM.
On the same counts, the results for `COc1cc(OC)c(/C=N/c2c(C#N)nc(=O)[nH]c2NS(=O)(=O)c2ccc(C)cc2)c(OC)c1` are 38 µM and 16 µM.
`CC(=O)CC1(C)N=C(C(N)=O)c2[nH]c(=O)n(S(=O)(=O)c3ccc(C)cc3)c2N1` (stereo unspecified) yielded an IC50 in assay [1] of 13 µM. Besides, the GI50 in assay [2] was determined as 16 µM.
In turn, `COc1ccc(/C=N/c2c(C#N)nc(=O)[nH]c2NS(=O)(=O)c2ccc(C)cc2)cc1` gave an IC50 in assay [1] of 39 µM. Besides, in assay [2], halving of growth (GI50) required 17 µM.
On the same counts, the results for `COc1cccc(/C=N/c2c(C#N)nc(=O)[nH]c2NS(=O)(=O)c2ccc(C)cc2)c1OC` are 36 µM and 21 µM.
In assay [1], `COc1cccc(/C=N/C(C#N)=C(/C#N)NC(=O)NS(=O)(=O)c2ccc(C)cc2)c1OC` showed an IC50 of 43 µM. In addition, halving of growth in assay [2] (GI50) required 27 µM.
Regarding `COc1cc(/C=N/C(C#N)=C(/C#N)NC(=O)NS(=O)(=O)c2ccc(C)cc2)cc(OC)c1`, the IC50 in assay [1] was determined as 42 µM. This compound also displayed a GI50 in assay [2] of 25 µM.
Take `Cc1ccc(S(=O)(=O)NC(=N)c2[nH]c(=O)[nH]c2C#N)cc1`: in assay [1], the IC50 came out at 45 µM. Further, in assay [2], the GI50 stood at 28 µM.
In assay [1], `Cc1ccc(S(=O)(=O)n2c3c([nH]c2=O)C(C(N)=O)=NC(C)(C)N3)cc1` displayed an IC50 of 14 µM. The GI50 in assay [2] amounted to 15 µM.
For the compound `COc1ccc(/C=N/C(C#N)=C(/C#N)NC(=O)NS(=O)(=O)c2ccc(C)cc2)cc1`, in assay [1], the half-maximal inhibitory concentration (IC50) is 39 µM. The compound also returned a GI50 in assay [2] of 10 µM.
In turn, `Cc1ccc(S(=O)(=O)NC(=O)N/C(C#N)=C(\N)C#N)cc1` gave an IC50 in assay [1] of 32 µM. The GI50 in assay [2] worked out at 12 µM.
The compound `COc1cc(OC)c(/C=N/C(C#N)=C(/C#N)NC(=O)NS(=O)(=O)c2ccc(C)cc2)c(OC)c1` came in with an IC50 in assay [1] of 38 µM. This compound also came in with a GI50 in assay [2] of 26 µM.

Source of the values: ChEMBL document CHEMBL1268845, “A convenient synthesis and molecular modeling study of novel purine and pyrimidine derivatives as CDK2/cyclin A3 inhibitors” (Bioorg Med Chem, 2010).
